We go through 73 sequences from the array DNA melting data of Ke et al. (doi:10.1101/2024.01.08.574731).

Data set [1] can be described thus: folding enthalpy; higher = less favourable; fluorescence melt of hairpins on a sequencing array, two-state fit. To be noted: sodium 0.088 M. A digest of the protocol:
(§1)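 Melting temperature and folding enthalpy were derived from bootstrapped two-state fits. The fitted temperatures were raised by 9.35 °C to agree with UV melts, and four replicates were combined by inverse variance. The underlying data were Cy3 fluorescence images of library hairpins, with annealed Cy3 and quencher oligos, on a sequenced MiSeq flow cell in 50 mM Na-HEPES pH 8.0, 25 mM NaCl, taken in 2.5 °C steps up to 60 °C, normalised to pre-quench Cy3 and to control constructs.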

Data set [2] can be described thus: melting temperature; fluorescence melt of hairpins on a sequencing array, two-state fit, raised by 9.35 °C to match UV melts. To be noted: sodium 0.088 M. In short, it runs like this:
as §1

For GACGAAGGAAACTTTGTC (((.(((....))).))), in data set [1], the folding enthalpy is -28.3 kcal/mol. The Tm in data set [2] came to 41.6 °C.
On the same counts, the results for GACGACGAAAGTCAAGTC ((((((....)))..))) are -23.8 kcal/mol and 45.9 °C.
On the same counts, the results for GACGACGAAAGTCGGGTC ((((((....)))..))) are -12.8 kcal/mol and 64.1 °C.
In the case of GACGACGGAAACGTCGCC (.(((((....))))).), in data set [1], the folding enthalpy is -12.2 kcal/mol. Further, in data set [2], the Tm was 53.1 °C.
In the same order, the values of GACGAGAAATCGTC (((((....))))) are -28.1 kcal/mol and 51.2 °C.
GACGAGCGAAAGCTGTC (((.(((....)))))): in data set [1], the folding enthalpy is -32.3 kcal/mol. For the same sequence, the Tm in data set [2] was found to be 53 °C.
As to GACGAGGGAAACCTCGCC (.(((((....))))).), the folding enthalpy in data set [1] was -14.3 kcal/mol. In data set [2], the Tm amounted to 52.3 °C.
In the same order, the values of GACGAGGGAAACTTCGTC (((((.(....).))))) are -40.8 kcal/mol and 49 °C.
In the same order, the values of GACGATGGAAACGTTGTC (((.(.(....).).))) are -22.2 kcal/mol and 34 °C.
On the same counts, the results for GACGCAGGAAACCGCGTC (((((.(....).))))) are -37.3 kcal/mol and 56.9 °C.
As to GACGCAGGAAACTGCGCC (.(((((....))))).), in data set [1], the folding enthalpy was -13.5 kcal/mol. The Tm in data set [2] came to 50.2 °C.
In the same order, the values of GACGCCACGAAAGTGGTC (((..(((....)))))) are -8.49 kcal/mol and 32.1 °C.
On to GACGCCGAAAGGCCCGTC ((((((....)))..))), for which the folding enthalpy in data set [1] was -13.9 kcal/mol. Also, the Tm in data set [2] stood at 37 °C.
Take GACGCCGAAAGGCCGGTC ((((((....)))..))): the folding enthalpy in data set [1] was -15 kcal/mol. Also, the Tm in data set [2] was 42.6 °C.
In the same order, the values of GACGCCGAAAGGCTGTC ((((((....))).))) are -18.4 kcal/mol and 56.9 °C.
Turning to GACGCCGCGAAAGCGGTC (((..(((....)))))), the folding enthalpy in data set [1] was -6.05 kcal/mol. Besides, the Tm in data set [2] amounted to 34.8 °C.
On the same counts, the results for GACGCCGGAAACGACGTC ((((.((....)).)))) are -44.8 kcal/mol and 57.5 °C.
On the same counts, the results for GACGCGGGAAACCACGCC (.((.((....)).)).) are -12.4 kcal/mol and 34.6 °C.
On the same counts, the results for GACGCGGGAAACCACGTC ((((.((....)).)))) are -40.9 kcal/mol and 52.1 °C.
Turning to GACGCGGGAAACCGCATC ((.((((....)))).)), in data set [1], the folding enthalpy is -13.4 kcal/mol. Also, the Tm in data set [2] amounted to 40.1 °C.
On the same counts, the results for GACGCGGGAAACTGCGTC (((((.(....).))))) are -35.2 kcal/mol and 64 °C.
In the same order, the values of GACGCTACGAAAGTAGTC (((..(((....)))))) are -13.2 kcal/mol and 35.9 °C.
In the same order, the values of GACGCTCCGAAAGGAGTC (((..(((....)))))) are -9.32 kcal/mol and 34.5 °C.
As for GACGGACCGAAAGGTGTC (((..(((....)))))), the folding enthalpy in data set [1] is -17.9 kcal/mol. The Tm in data set [2] was 41.3 °C.
In the same order, the values of GACGGAGAAATCCGTC ((((((....)))))) are -38.5 kcal/mol and 59.1 °C.
In the same order, the values of GACGGAGGAAACTCCGCC (.(((((....))))).) are -14.9 kcal/mol and 48.2 °C.
As to GACGGCACGAAAGTGGTC (((..(((....)))))), the folding enthalpy in data set [1] was -14.6 kcal/mol. The Tm in data set [2] stood at 34.5 °C.
On to GACGGCCCGAAAGGGGTC (((..(((....)))))), for which the folding enthalpy in data set [1] is -8.8 kcal/mol. Besides, in data set [2], the Tm turned out to be 44.1 °C.
On the same counts, the results for GACGGCCGAAAGGCGGTC (((.(((....))).))) are -25.1 kcal/mol and 67.9 °C.
As to GACGGCCGAAAGGCTGTC (((.(((....))).))), the folding enthalpy in data set [1] is -28.1 kcal/mol. Also, the Tm in data set [2] stood at 68.8 °C.
On the same counts, the results for GACGGCGAAAGCCAGGTC ((((((....)))..))) are -16.5 kcal/mol and 46.6 °C.
For the sequence GACGGCGAAAGCCCGGTC ((((((....)))..))), the folding enthalpy in data set [1] is -13.2 kcal/mol. Further, the Tm in data set [2] worked out at 48.1 °C.
On the same counts, the results for GACGGCGAAAGCCTGTC ((((((....))).))) are -15.6 kcal/mol and 58.6 °C.
On the same counts, the results for GACGGCGAAAGCCTTGTC ((((((....)))..))) are -12.3 kcal/mol and 43.9 °C.
On the same counts, the results for GACGGCGCGAAAGCGGTC (((..(((....)))))) are -9.91 kcal/mol and 48.2 °C.
For GACGGCGGAAACACCGTC (((((.(....).))))), the folding enthalpy in data set [1] was -42.4 kcal/mol. In addition, in data set [2], the Tm was 54 °C.
On to GACGGCGGAAACGCCATC ((.((((....)))).)), for which the folding enthalpy in data set [1] was -13.2 kcal/mol. For the same sequence, the Tm in data set [2] is 41.1 °C.
In the same order, the values of GACGGCGGAAACGCCGCC (.(((((....))))).) are -8.56 kcal/mol and 54.9 °C.
For the sequence GACGGGGCGAAAGCCGTC (((..(((....)))))), the folding enthalpy in data set [1] is -15.6 kcal/mol. Moreover, the Tm in data set [2] came to 55.2 °C.
On the same counts, the results for GACGGTGCGAAAGCAGTC (((..(((....)))))) are -16.9 kcal/mol and 39.9 °C.
In the same order, the values of GACGTAGGAAACTACGTC (((((((....))))))) are -44 kcal/mol and 63.3 °C.
On the same counts, the results for GACGTAGGAAACTGCGTC ((((.((....)).)))) are -45.2 kcal/mol and 51.5 °C.
Turning to GACGTCGGAAACGACACC (..((((....))))..), the folding enthalpy in data set [1] was -10.5 kcal/mol. Besides, the Tm in data set [2] was found to be 29.3 °C.
On the same counts, the results for GACGTCGGAAACGACGCC (.(((((....))))).) are -11.6 kcal/mol and 50.7 °C.
As to GACGTGAAAACGTC (((((....))))), the folding enthalpy in data set [1] was -32.7 kcal/mol. In addition, the Tm in data set [2] turned out to be 61.8 °C.
On the same counts, the results for GACGTGGAAACACGTC ((((((....)))))) are -33.4 kcal/mol and 67.6 °C.
In the same order, the values of GACGTGGGAAACCACGCC (.(((((....))))).) are -14 kcal/mol and 48.6 °C.
In the same order, the values of GACGTTGGAAACAACGTC (((((((....))))))) are -39.1 kcal/mol and 68 °C.
Turning to GACGTTGGAAACAGCGTC ((((.((....)).)))), the folding enthalpy in data set [1] was -39.6 kcal/mol. Further, in data set [2], the Tm worked out at 52.1 °C.
On the same counts, the results for GACGTTGGAAACAGTGTC (((..((....))..))) are -14.1 kcal/mol and 31.2 °C.
In the same order, the values of GACTACACGAAAGTGGTC (((..(((....)))))) are -14.2 kcal/mol and 40 °C.
On the same counts, the results for GACTACGAAAGTAAAGTC ((((((....)))..))) are -23.3 kcal/mol and 36.5 °C.
GACTACGAAAGTAAGGTC ((((((....)))..))): the folding enthalpy in data set [1] was -21.4 kcal/mol. The Tm in data set [2] came out at 32.7 °C.
In the same order, the values of GACTACGAAAGTAGGTC ((((((....))).))) are -17.5 kcal/mol and 48.7 °C.
In the same order, the values of GACTACGAAAGTAGTC ((((((....)))))) are -28.4 kcal/mol and 66.5 °C.
In the same order, the values of GACTACGGAAACGTAGCC (.(((((....))))).) are -14.1 kcal/mol and 44.5 °C.
As to GACTAGACGAAAGTCGTC (((..(((....)))))), in data set [1], the folding enthalpy was -13 kcal/mol. Besides, in data set [2], the Tm is 38.9 °C.
Take GACTAGGCGAAAGCCGTC (((..(((....)))))): in data set [1], the folding enthalpy is -8.71 kcal/mol. In addition, in data set [2], the Tm was 50.4 °C.
In the same order, the values of GACTAGGGAAACCTAGTC (((((((....))))))) are -42.5 kcal/mol and 56.9 °C.
As for GACTATGGAAACATAGTC (((((((....))))))), the folding enthalpy in data set [1] is -46.8 kcal/mol. The Tm in data set [2] turned out to be 54.5 °C.
On the same counts, the results for GACTCCGAAAGGAAAGTC ((((((....)))..))) are -24.8 kcal/mol and 44.4 °C.
In the same order, the values of GACTCCGAAAGGAAGGTC ((((((....)))..))) are -22.1 kcal/mol and 38.3 °C.
On the same counts, the results for GACTCCGAAAGGAGTGTC ((((((....)))..))) are -12.3 kcal/mol and 58.4 °C.
As for GACTCCGAAAGGATGTC ((((((....))).))), the folding enthalpy in data set [1] is -30.7 kcal/mol. The Tm in data set [2] was found to be 51 °C.
In the same order, the values of GACTCCGGAAACGAAGTC ((((.((....)).)))) are -29.4 kcal/mol and 37.1 °C.
In the same order, the values of GACTCGAAAGAGTC (((((....))))) are -32.1 kcal/mol and 61.2 °C.
On the same counts, the results for GACTCGACGAAAGTCGTC (((..(((....)))))) are -8.01 kcal/mol and 31.4 °C.
In the case of GACTCTCCGAAAGGAGTC (((..(((....)))))), the folding enthalpy in data set [1] is -9.54 kcal/mol. Besides, in data set [2], the Tm is 35.3 °C.
For the sequence GACTCTGCGAAAGCAGTC (((..(((....)))))), the folding enthalpy in data set [1] is -7.87 kcal/mol. Further, the Tm in data set [2] was determined as 32.2 °C.
In the case of GACTGACGAAAGTCCGTC (((.(((....))).))), the folding enthalpy in data set [1] is -29.4 kcal/mol. Moreover, in data set [2], the Tm came out at 49.2 °C.
With GACTGAGAAATCAGTC ((((((....)))))), the folding enthalpy in data set [1] was -33 kcal/mol. The Tm in data set [2] was 53.1 °C.
In the same order, the values of GACTGAGGAAACTCGGTC (((.(((....))).))) are -41.1 kcal/mol and 50.4 °C.
In the same order, the values of GACTGCGAAAGCATGTC ((((((....))).))) are -23.1 kcal/mol and 54.5 °C.
